Key:
α-amylase = test: α-Amylase inhibition assay; format: biochemical; conditions: for IC50: read-out: IC50 ± SEM, α-amylase inhibition
[1] = molecular target: Bovine serum albumin (BSA)-glucose model (Bos taurus, UniProt P02769); test: In vitro anti-glycation assay, BSA-glucose model; format: biochemical; conditions: for inhibition at 100 ppm / inhibition at 200 ppm / inhibition at 400 ppm / inhibition at 600 ppm / inhibition at 800 ppm / inhibition at 1000 ppm: read-out: % age antiglycation inhibition
How it was run: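 Glycation is read by measuring the fluorescence of glycated products on a spectrofluorometer.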

[2] = DPPH radical scavenging assay; conditions: for IC50: read-out: IC50 (mM ± SEM), DPPH scavenged by 50%; for percentage antioxidant potential: at tested concentrations, IC50 not calculated
How it was run: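 Radical scavenging of DPPH by the test compound, with ascorbic acid as the reference.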

Chain of Bovine serum albumin (BSA)-glucose model (P02769 25-607): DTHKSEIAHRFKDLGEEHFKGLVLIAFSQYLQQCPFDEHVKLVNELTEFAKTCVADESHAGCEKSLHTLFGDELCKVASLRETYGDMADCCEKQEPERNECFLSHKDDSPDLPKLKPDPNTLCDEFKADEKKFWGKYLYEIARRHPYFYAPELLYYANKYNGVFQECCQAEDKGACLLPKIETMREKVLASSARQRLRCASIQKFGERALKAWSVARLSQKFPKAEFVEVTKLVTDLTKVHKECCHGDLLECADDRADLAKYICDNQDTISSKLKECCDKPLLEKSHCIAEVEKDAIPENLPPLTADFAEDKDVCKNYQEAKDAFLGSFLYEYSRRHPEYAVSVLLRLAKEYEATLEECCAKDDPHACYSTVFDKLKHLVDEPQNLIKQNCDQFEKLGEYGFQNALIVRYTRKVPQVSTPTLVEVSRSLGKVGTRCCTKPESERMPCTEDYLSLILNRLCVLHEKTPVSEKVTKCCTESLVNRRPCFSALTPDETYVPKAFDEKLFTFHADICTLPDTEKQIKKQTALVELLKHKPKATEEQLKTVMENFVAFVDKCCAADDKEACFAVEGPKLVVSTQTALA

| Compound | % age α-amylase inhibition (α-amylase; 1 μM) | % age α-amylase inhibition (α-amylase; 5 μM) | % age α-amylase inhibition (α-amylase; 10 μM) | IC50 (α-amylase) | inhibition at 100 ppm [1] | inhibition at 200 ppm [1] | inhibition at 400 ppm [1] | inhibition at 600 ppm [1] | inhibition at 800 ppm [1] | inhibition at 1000 ppm [1] | % age antioxidant potential ([2]; 3 mM) | % age antioxidant potential ([2]; 6 mM) | % age antioxidant potential ([2]; 9 mM) | % age antioxidant potential ([2]; 12 mM) | % age antioxidant potential ([2]; 15 mM) | IC50 [2] | percentage antioxidant potential [2] | IC50 [1] |
| --- | --- | --- | --- | --- | --- | --- | --- | --- | --- | --- | --- | --- | --- | --- | --- | --- | --- | --- |
| COc1cc(Br)c(C=NNc2nc(-c3ccc(F)cc3)cs2)cc1OC [3a, 2-(2-(2-Bromo-4,5-dimethoxybenzylidene)hydrazinyl)-4-(4-fluorophenyl)thiazole] | 35.96% | 51.11% | 69.11% | 6.41 ± 0.09 µM | 80.9% | 82.1% | 84.8% | 85.9% | 87% | 89.9% | 0.00% | 18.82% | 32.72% | 47.58% | 67.95% | 12.39 ± 0.1 mM |  |  |
| Cc1ccc(C=NNc2nc(-c3ccc(F)cc3)cs2)c(Br)c1 [3b, 2-(2-(2-Bromo-4-methylbenzylidene)hydrazinyl)-4-(4-fluorophenyl)thiazole] | 31.95% | 51.54% | 62.71% | 6.87 ± 0.01 µM | 81.2% | 84.6% | 85.2% | 86.2% | 86.8% | 87.5% | 8.77% | 23.69% | 36.38% | 53.65% | 69.82% | 11.3 ± 0.14 mM |  |  |
| CC(CCc1ccccc1)=NNc1nc(-c2ccc(F)cc2)cs1 [3c, 4-(4-Fluorophenyl)-2-(2-(4-phenylbutan-2-ylidene)hydrazinyl)thiazole] | 30.03% | 45.41% | 58.12% | 7.52 ± 0.05 µM | 67.6% | 68.9% | 69.7% | 75.7% | 77.9% | 81.6% | 0.00% | 11.13% | 34.28% | 57.51% | 73.34% | 11.4 ± 0.12 mM |  |  |
| Fc1ccc(-c2csc(NN=Cc3ccc(C(F)(F)F)cc3)n2)cc1 [3d, 4-(4-Fluorophenyl)-2-(2-(4-(trifluoromethyl)benzylidene)hydrazinyl)thiazole] | 36.97% | 49.93% | 62.35% | 6.92 ± 0.12 µM | 87.4% | 87.9% | 89% | 89.5% | 90.9% | 92.3% | 23.48% | 34.45% | 45.32% | 56.39% | 63.78% | 10.68 ± 0.08 mM |  |  |
| Cc1ccc(C=NNc2nc(-c3ccc(F)cc3)cs2)o1 [3e, 4-(4-Fluorophenyl)-2-(2-((5-methylfuran-2-yl)methylene)hydrazinyl)thiazole] | 30.06% | 41.20% | 57.45% | 7.77 ± 0.01 µM | 68.7% | 69.7% | 70.7% | 71.8% | 72.8% | 73.7% | 0.00% | 8.26% | 19.32% | 44.74% | 49.04% |  | less than 50% |  |
| CC(=NNc1nc(-c2ccc(F)cc2)cs1)c1cccc(Br)c1 [3f, 2-(2-(1-(3-Bromophenyl)ethylidene)hydrazinyl)-4-(4-fluorophenyl)thiazole] | 34.92% | 51.68% | 62.28% | 6.88 ± 0.16 µM | 84.1% | 86.7% | 87.3% | 88% | 90.4% | 91.3% | 0.00% | 0.00% | 19.48% | 28.70% | 40.73% |  | less than 50% |  |
| CC(=NNc1nc(-c2ccc(F)cc2)cs1)c1ccc(F)cc1 [3g, 4-(4-Fluorophenyl)-2-(2-(1-(4-fluorophenyl)ethylidene)hydrazinyl)thiazole] | 38.00% | 49.56% | 62.75% | 6.9 ± 0.23 µM | 24.3% | 34.6% | 48.8% | 54.3% | 66.6% | 74.6% | 0.00% | 0.00% | 0.00% | 0.00% | 8.45% |  | less than 50% | 1770 µM |
| Oc1ccc(Cl)cc1C=NNc1nc(-c2ccc(F)cc2)cs1 [3h, 4-Chloro-2-((2-(4-(4-fluorophenyl)thiazol-2-yl)hydrazinylidene)methyl)phenol] | 55.89% | 69.05% | 82.47% | 5.14 ± 0.03 µM | 50.9% | 56.5% | 65.5% | 68.4% | 69% | 70.7% | 0.00% | 0.00% | 0.00% | 8.78% | 23.25% |  | less than 50% |  |
| Fc1ccc(-c2csc(NN=Cc3cccc(C(F)(F)F)c3)n2)cc1 [3i, 4-(4-Fluorophenyl)-2-(2-(3-(trifluoromethyl)benzylidene)hydrazinyl)thiazole] | 38.90% | 51.09% | 64.58% | 6.7 ± 0.08 µM | 88% | 88.5% | 89.1% | 90% | 91.2% | 92.2% | 0.00% | 8.64% | 18.87% | 32.26% | 46.53% |  | less than 50% |  |
| CCOc1ccccc1C=NNc1nc(-c2ccc(F)cc2)cs1 [3j, 2-(2-(2-Ethoxybenzylidene)hydrazinyl)-4-(4-fluorophenyl)thiazole] | 29.58% | 42.23% | 54.03% | 8.07 ± 0.12 µM | 52.3% | 61.5% | 66.5% | 70.3% | 76.2% | 79.2% | 18.18% | 45.90% | 62.07% | 75.45% | 78.51% | 8.33 ± 0.08 mM |  |  |
| Fc1ccc(-c2csc(NN=Cc3ccccc3C(F)(F)F)n2)cc1 [3k, 4-(4-Fluorophenyl)-2-(2-(2-(trifluoromethyl)benzylidene)hydrazinyl)thiazole] | 47.84% | 57.72% | 70.90% | 6.03 ± 0.04 µM | 87.4% | 87.9% | 88.8% | 89.2% | 90% | 91.6% | 0.00% | 14.08% | 21.05% | 30.92% | 48.28% |  | less than 50% |  |
| COc1c(F)cccc1C=NNc1nc(-c2ccc(F)cc2)cs1 [3l, 2-(2-(3-Fluoro-2-methoxybenzylidene)hydrazinyl)-4-(4-fluorophenyl)thiazole] | 37.06% | 49.08% | 61.72% | 7 ± 0.13 µM | 79.9% | 81.8% | 83% | 84.6% | 86.2% | 87.1% | 0.00% | 15.62% | 32.06% | 46.14% | 65.18% | 12.94 ± 0.01 mM |  |  |
| C[C@H]1O[C@H](O[C@H]2[C@H](O)[C@@H](O)[C@@H](O[C@H]3[C@H](O)[C@@H](O)C(O)O[C@@H]3CO)O[C@@H]2CO)[C@H](O)[C@@H](O)[C@@H]1N[C@H]1C=C(CO)[C@@H](O)[C@H](O)[C@H]1O (stereo partly shown) [acarbose, reference compound] | 53.42% | 66.81% | 74.77% |  |  |  |  |  |  |  |  |  |  |  |  |  |  |  |
| O=C1O[C@H]([C@@H](O)CO)C(O)=C1O [ascorbic acid, reference compound] |  |  |  |  |  |  |  |  |  |  | 52.34% | 61.01% | 74.41% | 81.85% | 84.92% | 7.18 ± 0.01 mM |  |  |

Source: publication PMC10061536 (ACS Omega, 2023)
